Columns and labels:
[1] = biological target: Protein kinase C alpha type (Homo sapiens, UniProt P17252); assay: Displacement of [3H]PDBu from full length recombinant human PKCalpha expressed in baculovirus expression system after 5 mins by scintillation counting
Procedure, shortened: (§1)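 Competition of [3H]PDBu binding by polyethylene glycol precipitation, with 100 µg/ml phosphatidylserine and ≤0.003% Triton X-100, 5 min at 37 °C. Proteins: full-length purified human PKCα, PKCε; full-length RasGRP1; MBP-RasGRP3 from E. coli BL21(DE3) induced with 0.3 mM IPTG 6 h at room temperature. Ki mean ± SEM of ≥2 experiments, triplicate points.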

[2] = biological target: T1, Ras guanyl-releasing protein 3 (Homo sapiens, UniProt Q8IV61); assay: Displacement of [3H]PDBu from full length MBP-tagged human RasGRP3 expressed in Escherichia coli BL21 (DE3) after 5 mins by scintillation counting; procedure, shortened: as §1
T1 sequence (Q8IV61 whole entry): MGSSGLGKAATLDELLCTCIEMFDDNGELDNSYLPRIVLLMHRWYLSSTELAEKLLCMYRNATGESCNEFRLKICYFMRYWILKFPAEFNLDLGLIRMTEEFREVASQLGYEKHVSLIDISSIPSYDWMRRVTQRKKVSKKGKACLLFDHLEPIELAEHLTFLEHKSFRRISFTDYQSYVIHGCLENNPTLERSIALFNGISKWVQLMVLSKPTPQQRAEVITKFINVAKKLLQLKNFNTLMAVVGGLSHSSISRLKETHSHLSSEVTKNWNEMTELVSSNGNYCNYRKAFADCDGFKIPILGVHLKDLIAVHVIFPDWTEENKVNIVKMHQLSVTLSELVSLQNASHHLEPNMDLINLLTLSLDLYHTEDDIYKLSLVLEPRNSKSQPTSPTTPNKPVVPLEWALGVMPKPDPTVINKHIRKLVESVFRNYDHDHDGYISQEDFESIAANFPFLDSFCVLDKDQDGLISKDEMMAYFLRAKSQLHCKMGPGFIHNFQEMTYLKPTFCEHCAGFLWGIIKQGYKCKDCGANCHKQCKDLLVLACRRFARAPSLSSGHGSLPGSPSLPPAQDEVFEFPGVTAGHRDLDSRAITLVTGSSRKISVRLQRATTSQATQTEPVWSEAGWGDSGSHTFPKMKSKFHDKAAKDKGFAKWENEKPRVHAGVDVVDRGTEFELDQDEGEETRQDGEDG

[3] = biological target: T2, Protein kinase C epsilon type (Homo sapiens, UniProt Q02156); assay: Displacement of [3H]PDBu from full length recombinant human PKCepsilon expressed in baculovirus expression system after 5 mins by scintillation counting; procedure, shortened: as §1
T2 sequence (Q02156 whole entry): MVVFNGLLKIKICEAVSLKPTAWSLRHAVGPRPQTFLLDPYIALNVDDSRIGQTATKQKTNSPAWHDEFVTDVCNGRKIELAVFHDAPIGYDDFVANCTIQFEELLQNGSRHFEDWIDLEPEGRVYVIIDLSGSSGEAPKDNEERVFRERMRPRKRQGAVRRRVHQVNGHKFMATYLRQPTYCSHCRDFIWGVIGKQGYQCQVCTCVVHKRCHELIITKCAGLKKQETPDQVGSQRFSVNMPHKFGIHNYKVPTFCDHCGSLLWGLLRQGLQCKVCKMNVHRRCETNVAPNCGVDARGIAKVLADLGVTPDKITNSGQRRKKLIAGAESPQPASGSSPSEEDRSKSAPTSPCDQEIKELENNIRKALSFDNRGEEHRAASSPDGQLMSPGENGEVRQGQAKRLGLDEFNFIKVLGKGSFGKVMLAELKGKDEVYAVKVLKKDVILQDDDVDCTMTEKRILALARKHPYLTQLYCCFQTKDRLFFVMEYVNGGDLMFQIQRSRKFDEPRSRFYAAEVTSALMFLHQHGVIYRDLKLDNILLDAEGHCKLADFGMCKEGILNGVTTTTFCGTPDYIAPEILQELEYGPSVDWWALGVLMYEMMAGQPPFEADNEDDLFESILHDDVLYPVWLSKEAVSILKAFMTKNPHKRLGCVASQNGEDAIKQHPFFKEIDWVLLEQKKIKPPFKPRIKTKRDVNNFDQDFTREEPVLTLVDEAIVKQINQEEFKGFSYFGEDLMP

Homo sapiens = species on record: Homo sapiens; assay: Selectivity ratio of Ki for GST-tagged PKCalpha C1 domain to Ki for human RasGRP3 overexpressed in HEK-293 cells

SMILES	Ki [1] [nM]	Ki [2] [nM]	Ki [3] [nM]	Ratio Ki (Homo sapiens)
CCCCCCC(=O)OCC1(CO)C/C(=C\c2cn(C)c3ccccc23)C(=O)O1 (configuration not stated)	135	5.3	122	–
Cn1cc(/C=C2/CC(CO)(COC(=O)C(C)(C)C)OC2=O)c2cc([N+](=O)[O-])ccc21 (configuration not stated)	> 30000	1390	> 30000	–
CN(C)c1ccc(/C=C2\CC(CO)(COC(=O)c3ccc(Cl)cc3)OC2=O)cc1 (configuration not stated)	25.4	1.81	6.39	–
CN(C)c1ccc(C(=O)OCC2(CO)C/C(=C\c3cn(C)c4ccccc34)C(=O)O2)cc1 (configuration not stated)	186	18.2	220	–
CC(C)(C)C(=O)OCC1(CO)C/C(=C\c2csc3ccccc23)C(=O)O1 (configuration not stated)	28.8	1.67	8.17	–
COc1ccc(C(=O)OCC2(CO)C/C(=C\c3cn(C)c4ccccc34)C(=O)O2)cc1 (configuration not stated)	446	26.5	380	–
CC(C)(C)C(=O)OCC1(CO)C/C(=C\c2cn(CC3CC3)c3ccccc23)C(=O)O1 (configuration not stated)	29	3.58	60.6	–
Cn1cc(/C=C2\CC(CO)(COC(=O)C3CCCCC3)OC2=O)c2ccccc21 (configuration not stated)	112	2.86	98.2	–
CC(C)(C)C(=O)OCC1(CO)C/C(=C\c2ccc(Cl)cc2)C(=O)O1 (configuration not stated)	13.6	0.53	2.57	–
Cn1cc(/C=C2\CC(CO)(COC(=O)c3ccc(Cl)cc3)OC2=O)c2ccccc21 (configuration not stated)	146	11.2	208	–
CCCCn1cc(/C=C2\CC(CO)(COC(=O)C(C)(C)C)OC2=O)c2ccccc21 (configuration not stated)	25.6	1.87	19.2	–
CN(C)c1ccc(C(=O)OCC2(CO)C/C(=C\c3ccc([N+](=O)[O-])cc3)C(=O)O2)cc1 (configuration not stated)	–	–	–	90
CC(C)(C)C(=O)OCC1(CO)C/C(=C\c2ccccn2)C(=O)O1 (configuration not stated)	3640	192	1120	–
CN(C)c1ccc(/C=C2\CC(CO)(COC(=O)C(C)(C)C)OC2=O)cc1 (configuration not stated)	65.9	1.07	7.87	–
CN(C)c1ccc(C(=O)OCC2(CO)C/C(=C\c3ccccn3)C(=O)O2)cc1 (configuration not stated)	1480	271	328	–
Cn1nc(/C=C2\CC(CO)(COC(=O)C(C)(C)C)OC2=O)c2ccccc21 (configuration not stated)	184	7.22	131	–
COc1ccc(C(=O)OCC2(CO)C/C(=C\c3ccc([N+](=O)[O-])cc3)C(=O)O2)cc1 (configuration not stated)	–	–	–	20
COc1ccc(C(=O)OCC2(CO)C/C(=C\c3ccccn3)C(=O)O2)cc1 (configuration not stated)	1190	89.7	199	–
COc1ccc(/C=C2\CC(CO)(COC(=O)c3ccc(Cl)cc3)OC2=O)cc1 (configuration not stated)	30.1	1.54	6.8	–
CC(C)Cn1cc(/C=C2\CC(CO)(COC(=O)C(C)(C)C)OC2=O)c2ccccc21 (configuration not stated)	15.6	3.03	19.4	–
Cn1cc(/C=C2\CC(CO)(COC(=O)C(C)(C)C)OC2=O)c2cc(Cl)ccc21 (configuration not stated)	42.3	1.01	39.3	–

SMILES	Ki [1] [nM]	Ki [2] [nM]	Ki [3] [nM]	Ratio Ki (Homo sapiens)
CC(C)(C)C(=O)OCC1(CO)C/C(=C/c2csc3ccccc23)C(=O)O1 (configuration not stated)	37	4.26	12.5	–
CC(C)CC(CC(C)C)C(=O)OCC1(CO)C/C(=C\c2cn(C)c3ccccc23)C(=O)O1 (configuration not stated)	39	5.07	41.5	–
Cn1cc(/C=C2\CC(CO)(COC(=O)C(C)(C)C)OC2=O)c2cc([N+](=O)[O-])ccc21 (configuration not stated)	> 30000	3490	> 30000	–
CC(C)(C)C(=O)OCC1(CO)C/C(=C/c2coc3ccccc23)C(=O)O1 (configuration not stated)	62.5	11.7	73.3	–
COc1ccc(/C=C2\CC(CO)(COC(=O)C(C)(C)C)OC2=O)cc1 (configuration not stated)	72	1.09	10.1	–
Cn1cc(/C=C2/CC(CO)(COC(=O)C(C)(C)C)OC2=O)c2cc(Cl)ccc21 (configuration not stated)	79.1	4.32	104	–
O=C1OC(CO)(COC(=O)c2ccc(Cl)cc2)C/C1=C\c1ccccn1 (configuration not stated)	383	29	92.3	–
COc1ccc2c(c1)c(/C=C1\CC(CO)(COC(=O)C(C)(C)C)OC1=O)cn2C (configuration not stated)	249	4.76	208	–
COc1ccc(C(=O)OCC2(CO)C/C(=C\c3ccc(N(C)C)cc3)C(=O)O2)cc1 (configuration not stated)	128	7.48	18.2	–
Cn1cc(/C=C2\CC(CO)(COC(=O)/C=C/c3ccccn3)OC2=O)c2ccccc21 (configuration not stated)	2310	69.7	3410	–
COc1ccc(C(=O)OCC2(CO)C/C(=C\c3ccc(Cl)cc3)C(=O)O2)cc1 (configuration not stated)	27.6	2.25	7.1	–
CCCC(CCC)C(=O)OCC1(CO)C/C(=C\c2cn(C)c3ccccc23)C(=O)O1 (configuration not stated)	31.7	0.84	42.8	–
Cn1cc(/C=C2\CC(CO)(COC(=O)/C=C/c3ccccc3)OC2=O)c2ccccc21 (configuration not stated)	439	25	672	–
CN(C)c1ccc(/C=C2\CC(CO)(COC(=O)c3ccc(N(C)C)cc3)OC2=O)cc1 (configuration not stated)	252	26.8	39.4	–
O=C1OC(CO)(COC(=O)c2ccc(Cl)cc2)C/C1=C\c1ccc(Cl)cc1 (configuration not stated)	25.2	2.69	6.51	–
Cn1cc(/C=C2\CC(CO)(COC(=O)C3CCC(C(C)(C)C)CC3)OC2=O)c2ccccc21 (configuration not stated)	31.3	2.15	42	–
COc1ccc(/C=C2\CC(CO)(COC(=O)c3ccc(N(C)C)cc3)OC2=O)cc1 (configuration not stated)	82.2	7	18.3	–
Cn1cc(/C=C/C(=O)OCC2(CO)C/C(=C\c3cn(C)c4ccccc34)C(=O)O2)c2ccccc21 (configuration not stated)	375	15.7	780	–
CN(C)c1ccc(C(=O)OCC2(CO)C/C(=C\c3ccc(Cl)cc3)C(=O)O2)cc1 (configuration not stated)	30.4	2.73	9.5	–
COc1ccc(/C=C2\CC(CO)(COC(=O)c3ccc(OC)cc3)OC2=O)cc1 (configuration not stated)	84.7	4.17	13.4	–
CC(C)(C)C(=O)OCC1(CO)C/C(=C\c2coc3ccccc23)C(=O)O1 (configuration not stated)	114	2.8	35.3	–

— ChEMBL document CHEMBL4130626, “α-Arylidene Diacylglycerol-Lactones (DAG-Lactones) as Selective Ras Guanine-Releasing Protein 3 (RasGRP3) Ligands” (J Med Chem, 2018)
